This note sets out measurements from ChEMBL document CHEMBL1782029, “Synthesis and biological evaluation of N-substituted benzo[c]phenanthrolines and benzo[c]phenanthrolinones as antiproliferative agents” (Eur J Med Chem, 2011).

Active and inactive are the calls of the source. The rule behind the calls is not given here.

The test system of assay [1] is Calf thymus DNA. Description: Binding affinity to calf thymus DNA at 20 uM by UV-vis spectrophotometry analysis. Format: nucleic-acid assay. Conditions: Bos taurus.
Assay [2] relates to HT-29. Description: Cell cycle arrest in human HT-29 cells at G2/M phase at 0.1 to 2.5 uM after 48 hrs using propidium iodide staining by FACS analysis. Format: functional, cell-based. Put shortly: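 Exponentially growing HT-29 colon carcinoma cells (300,000 per well) were plated for 24 h, then exposed to 0.1, 1 or 2.5 µM compound for 48 h. Cells were fixed, stained with propidium iodide and analysed by flow cytometry (FACScan).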
In general terms: In flow cytometry, cells or beads pass a laser one at a time.

In assay [3] the test system is HT-29. Briefly: Cytotoxicity against human HT-29 cells after 72 hrs by MTS assay. The format is functional, cell-based. The note with it: HT-29, 72 h.
Assay [4] concerns the target T1, DNA topoisomerase 1 (Homo sapiens) (UniProt P11387).
T1 sequence (whole entry): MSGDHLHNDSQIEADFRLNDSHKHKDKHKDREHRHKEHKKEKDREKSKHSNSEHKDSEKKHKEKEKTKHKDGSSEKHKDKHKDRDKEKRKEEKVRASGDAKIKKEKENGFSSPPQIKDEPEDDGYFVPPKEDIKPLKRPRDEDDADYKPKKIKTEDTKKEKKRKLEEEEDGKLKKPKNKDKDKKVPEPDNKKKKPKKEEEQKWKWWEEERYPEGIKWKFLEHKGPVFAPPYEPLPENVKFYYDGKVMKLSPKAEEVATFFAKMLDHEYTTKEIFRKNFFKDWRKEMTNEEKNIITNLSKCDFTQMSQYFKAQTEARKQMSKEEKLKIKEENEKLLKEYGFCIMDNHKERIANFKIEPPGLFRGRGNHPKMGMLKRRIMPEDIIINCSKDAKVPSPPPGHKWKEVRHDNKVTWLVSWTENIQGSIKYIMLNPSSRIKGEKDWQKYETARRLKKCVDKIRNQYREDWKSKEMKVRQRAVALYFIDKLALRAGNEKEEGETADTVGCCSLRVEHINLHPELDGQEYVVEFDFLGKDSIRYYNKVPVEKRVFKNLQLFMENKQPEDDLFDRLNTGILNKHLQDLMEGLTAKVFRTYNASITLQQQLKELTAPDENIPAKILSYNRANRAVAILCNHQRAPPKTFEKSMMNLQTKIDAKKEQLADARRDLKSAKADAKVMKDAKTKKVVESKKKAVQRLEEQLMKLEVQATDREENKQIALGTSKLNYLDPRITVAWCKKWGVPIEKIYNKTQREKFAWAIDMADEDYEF
Description: Inhibition of human recombinant topoisomerase 1-mediated relaxation of supercoiled pUC19 DNA assessed as formation of nicked DNA at 0.1 to 5 uM using ethidium bromide staining by agarose gel electrophoresis. Put shortly:
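Supercoiled pUC19 plasmid (130 ng) was incubated with 4 units of human recombinant Top1 at 37 °C for 45 min in relaxation buffer (50 mM Tris pH 7.8, 50 mM KCl, 10 mM MgCl2, 1 mM DTT, 1 mM EDTA, 1 mM ATP) with increasing compound concentrations. Products were resolved on 1% agarose at room temperature, 2 h at 120 V, then stained with ethidium bromide and imaged under UV.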

The target of assay [5] is T1, DNA topoisomerase 1 (Homo sapiens). Description: Inhibition of human recombinant topoisomerase 1 assessed as cleavage of 117-mer DNA fragment at 20 to 50 uM using ethidium bromide staining by agarose gel electrophoresis analysis.
Assay [6] shares this target. Briefly: Inhibition of camptothecin-induced poisoning effect of human topoisomerase 1 assessed as suppression of CPT-induced 117 bp DNA cleavage by SDS-PAGE analysis.
For assay [7], the system named is Nucleic Acid. Description: Binding affinity to 265 bp of 3'-end-radio-labelled DNA fragment at 0.5 to 5 uM treated 15 mins before Dnase 1-mediated digestion by footprinting assay. Format: nucleic-acid assay. Put shortly:
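DNase I footprinting. It was equilibrated with compound for 15 min at 37 °C, then digested 3 min with DNase I (0.01 unit/ml) in 20 mM NaCl, 2 mM MgCl2, 2 mM MnCl2, pH 7.3. Samples were lyophilised, denatured at 90 °C and run on an 8% denaturing polyacrylamide gel.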

In assay [8] the test system is Calf thymus DNA. Briefly: Binding affinity to calf thymus DNA by circular dichroism analysis. The format is nucleic-acid assay. The note with it: Bos taurus. (In general: Circular dichroism is the unequal absorption of left and right circularly polarised light.)
Assay [9] deals with DNA topoisomerase 2-alpha (Homo sapiens) (UniProt P11388). Description: Inhibition of human topoisomerase 2 assessed as formation of nicked form of supercoiled pUC19 DNA at 50 uM after 45 mins using ethidium bromide staining by agarose gel analysis.
Chain of DNA topoisomerase 2-alpha (Homo sapiens) (P11388 whole entry): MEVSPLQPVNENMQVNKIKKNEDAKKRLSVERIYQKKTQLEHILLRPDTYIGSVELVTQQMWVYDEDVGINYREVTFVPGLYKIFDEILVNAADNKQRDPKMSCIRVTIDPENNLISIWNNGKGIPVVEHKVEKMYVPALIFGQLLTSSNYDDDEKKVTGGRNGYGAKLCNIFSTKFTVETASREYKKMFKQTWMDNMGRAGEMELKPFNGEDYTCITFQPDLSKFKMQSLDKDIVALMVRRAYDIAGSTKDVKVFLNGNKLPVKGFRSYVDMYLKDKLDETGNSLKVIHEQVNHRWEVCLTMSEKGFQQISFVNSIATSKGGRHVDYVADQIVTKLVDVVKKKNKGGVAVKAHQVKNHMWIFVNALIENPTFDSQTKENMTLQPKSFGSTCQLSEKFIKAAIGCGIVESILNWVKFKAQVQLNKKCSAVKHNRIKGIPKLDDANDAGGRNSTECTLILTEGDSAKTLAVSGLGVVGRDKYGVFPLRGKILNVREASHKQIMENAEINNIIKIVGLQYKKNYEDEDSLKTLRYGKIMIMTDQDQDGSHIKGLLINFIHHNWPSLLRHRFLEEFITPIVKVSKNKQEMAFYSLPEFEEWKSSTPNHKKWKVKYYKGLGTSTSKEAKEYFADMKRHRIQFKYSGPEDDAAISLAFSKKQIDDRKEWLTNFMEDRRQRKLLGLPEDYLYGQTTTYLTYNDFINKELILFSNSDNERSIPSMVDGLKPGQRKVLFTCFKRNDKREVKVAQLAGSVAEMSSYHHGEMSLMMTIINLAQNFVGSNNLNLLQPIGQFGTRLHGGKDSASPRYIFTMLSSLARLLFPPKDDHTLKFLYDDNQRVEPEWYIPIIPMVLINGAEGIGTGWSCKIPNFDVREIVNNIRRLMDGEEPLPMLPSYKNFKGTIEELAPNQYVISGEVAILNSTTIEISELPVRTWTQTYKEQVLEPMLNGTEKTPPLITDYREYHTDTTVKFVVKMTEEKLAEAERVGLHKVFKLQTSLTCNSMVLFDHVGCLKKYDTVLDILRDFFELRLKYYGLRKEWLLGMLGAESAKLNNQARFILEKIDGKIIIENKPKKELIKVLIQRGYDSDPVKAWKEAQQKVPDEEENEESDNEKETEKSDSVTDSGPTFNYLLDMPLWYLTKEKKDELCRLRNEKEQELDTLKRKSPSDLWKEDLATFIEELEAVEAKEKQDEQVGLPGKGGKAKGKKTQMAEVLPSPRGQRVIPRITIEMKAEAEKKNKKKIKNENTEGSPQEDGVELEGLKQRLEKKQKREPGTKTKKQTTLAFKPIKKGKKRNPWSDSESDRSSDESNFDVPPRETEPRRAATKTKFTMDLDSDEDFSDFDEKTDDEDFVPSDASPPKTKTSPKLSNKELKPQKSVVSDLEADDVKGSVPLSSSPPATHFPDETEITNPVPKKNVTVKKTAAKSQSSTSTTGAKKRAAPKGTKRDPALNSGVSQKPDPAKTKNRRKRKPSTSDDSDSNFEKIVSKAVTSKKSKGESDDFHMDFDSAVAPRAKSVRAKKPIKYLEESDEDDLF
The target is the same in assay [10]. Briefly: Inhibition of human topoisomerase 2 assessed as formation of linear form of supercoiled pUC19 DNA at 50 uM after 45 mins using ethidium bromide staining by agarose gel analysis.

Usually IC50 stands for the concentration that inhibits the measured activity by half. A lower IC50 goes with greater potency. For the molecule `CN(C)CCNc1nc2c3ccncc3ccc2c2cc3c(cc12)OCO3`, the outcome in assay [1], in [2] and in assay [8] was Active. In assay [3], this molecule returned an IC50 of 0.07 µM. For the same molecule, the “Top1 relaxation inhibition (qualitative call)” value (from here on “Top1 relaxation inhibition”) in [4] is “Active”. The inhibition result in assay [5], in assay [9] and in assay [10] was “inactive” each time. Further, the inhibition result in assay [6] was “Dose-dependent effect”. In assay [7], the inhibition entry is “Active”.
`CN(C)CCCNc1nc2c3ccncc3ccc2c2cc3c(cc12)OCO3`: the result in assay [1] and in [8] was Active. Further, the IC50 in [3] came to 7.62 µM. Besides, in assay [4], the “Top1 relaxation inhibition” value was “Active”. Besides, the inhibition result in assay [5], in assay [7], in [9] and in assay [10] was “inactive” throughout. Moreover, in assay [6], the inhibition result is “Dose-dependent effect”.
`CCN(CC)CCCNc1nc2c3ccncc3ccc2c2cc(OC)c(OC)cc12`: the outcome in [1] and in assay [8] was Active. Also, the IC50 in [3] came out at 5.47 µM. For the same molecule, the “Top1 relaxation inhibition” value in assay [4] was “Active”. Also, the inhibition entry in assay [5], in [7], in [9] and in assay [10] was “inactive” each time. The inhibition entry in assay [6] is “Dose-dependent effect”.
With `COc1cc2c(NCCCN(C)C)nc3c4ccncc4ccc3c2cc1OC`, the result in assay [1] and in assay [8] was Active. In assay [3], this molecule displayed an IC50 of 3.14 µM. The “Top1 relaxation inhibition” value in [4] was “Active”. The inhibition entry in assay [5], in assay [7], in assay [9] and in assay [10] was “inactive” throughout.
In the case of `CN(C)CCn1c(=O)c2cc3c(cc2c2ccc4cnccc4c21)OCO3`, the result in assay [1], in [2] and in [8] was Active. The IC50 in assay [3] amounted to 0.078 µM. Further, the “Top1 relaxation inhibition” value in assay [4] is “Active”. The inhibition result in [5], in [9] and in assay [10] was “inactive” in each case. In assay [6], the inhibition result was “Dose-dependent effect”. For the same molecule, the inhibition result in assay [7] is “Active”.
Turning to `CCN(CC)CCn1c(=O)c2cc3c(cc2c2ccc4ncccc4c21)OCO3`, the outcome in [1], in assay [2] and in assay [8] was Active. Further, it took 0.075 µM to reach half-maximal inhibition in assay [3] (IC50). Moreover, the “Top1 relaxation inhibition” value in [4] is “Active”. Moreover, the inhibition result in assay [5], in assay [9] and in assay [10] was “inactive” in each case. Also, the inhibition result in assay [6] is “Dose-dependent effect”. The inhibition entry in assay [7] was “Active”.
Turning to `COc1cc2c(NCCCN(C)C)nc3c4cccnc4ccc3c2cc1OC`, the result in [1] and in [8] was Active. In assay [3], this molecule displayed a half-inhibitory concentration (IC50) of 3.33 µM. Further, the “Top1 relaxation inhibition” value in assay [4] is “Active”. Moreover, the inhibition result in [5], in [9] and in assay [10] was “inactive” each time. The inhibition result in assay [6] is “Dose-dependent effect”. Also, the inhibition result in assay [7] is “Active”.
In the case of `CCN(CC)CCCNc1nc2c3cccnc3ccc2c2cc(OC)c(OC)cc12`, the result in assay [1] and in assay [8] was Active. In assay [3], this molecule registered an IC50 of 5.77 µM. Besides, in [4], the “Top1 relaxation inhibition” value was “Active”. Also, the inhibition result in [5], in [9] and in assay [10] was “inactive” each time. The inhibition entry in [6] is “Dose-dependent effect”. For the same molecule, the inhibition result in assay [7] was “Active”.
Consider `CN(C)CCCn1c(=O)c2cc3c(cc2c2ccc4ncccc4c21)OCO3`, for which the result in assay [1], in assay [2] and in assay [8] was Active. The same molecule displayed an IC50 in assay [3] of 0.23 µM. For the same molecule, in [4], the “Top1 relaxation inhibition” value is “Active”. The inhibition entry in [5], in [9] and in [10] was “inactive” in each case. In addition, in assay [6], the inhibition entry was “Dose-dependent effect”. Further, in assay [7], the inhibition entry is “Active”.
Take `CN(C)CCNc1nc2c3cccnc3ccc2c2cc3c(cc12)OCO3`: the result in assay [1], in assay [2] and in assay [8] was Active. This molecule had an IC50 in assay [3] of 0.11 µM. The “Top1 relaxation inhibition” value in assay [4] was “Active”. Moreover, the inhibition entry in [5], in [9] and in [10] was “inactive” in each case. Besides, in [6], the inhibition result is “Dose-dependent effect”. Moreover, the inhibition entry in [7] is “Active”.
As to `CN(C)CCCn1c(=O)c2cc3c(cc2c2ccc4cnccc4c21)OCO3`, the result in assay [1], in assay [2] and in [8] was Active. In assay [3], this molecule showed an IC50 of 0.24 µM. Moreover, the “Top1 relaxation inhibition” value in assay [4] is “Active”. The inhibition entry in assay [5], in assay [9] and in assay [10] was “inactive” throughout. Moreover, in assay [6], the inhibition entry was “Dose-dependent effect”. Moreover, in assay [7], the inhibition result was “Active”.
Take `COc1cc2c(NCCN(C)C)nc3c4cccnc4ccc3c2cc1OC`: the outcome in assay [1] and in [8] was Active. This molecule also displayed an IC50 in [3] of 0.97 µM. Further, in assay [4], the “Top1 relaxation inhibition” value is “Active”. The inhibition entry in assay [5], in assay [9] and in assay [10] was “inactive” in each case. The inhibition entry in [6] was “Dose-dependent effect”. Further, the inhibition entry in assay [7] was “Active”.
In the case of `CCN(CC)CCn1c(=O)c2cc3c(cc2c2ccc4cnccc4c21)OCO3`, the outcome in [1], in [2] and in [8] was Active. The molecule also came in with an IC50 in assay [3] of 0.23 µM. In addition, the “Top1 relaxation inhibition” value in assay [4] is “Active”. The inhibition entry in assay [5], in [9] and in assay [10] was “inactive” each time. In assay [6], the inhibition entry is “Dose-dependent effect”. The inhibition entry in [7] was “Active”.
As to `CN(C)CCn1c(=O)c2cc3c(cc2c2ccc4ncccc4c21)OCO3`, the outcome in assay [1], in assay [2] and in [8] was Active. This molecule also came in with an IC50 in assay [3] of 0.12 µM. In addition, in assay [4], the “Top1 relaxation inhibition” value is “Active”. The inhibition result in assay [5], in assay [9] and in assay [10] was “inactive” each time. Moreover, the inhibition entry in assay [6] was “Dose-dependent effect”. Also, the inhibition entry in [7] is “Active”.
